The record followed here is ChEMBL document CHEMBL3588785 (J Med Chem, 2015).

Values after ≈ are worked out from the molar mass of the structure shown. Active and inactive are the calls of the source. The calls are words filed in the database; no cut-off is given here.

Series [1] can be described thus: 1-Octanol-aqueous phosphate buffer partition coefficient, logD of the compound at pH 7.4. Type of series: physicochemical. An outline of the steps: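 Partition of compound between 1-octanol and aqueous phosphate buffer, pH 7.4; reported as distribution coefficient.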
Series [2] in a line: Intrinsic clearance in human liver microsomes. Particulars: read-out: CLH. It counts as ADME. (In general: Microsomes from liver hold many membrane-bound enzymes, among them those of drug oxidation.)
The target in series [3] is T1, Mitogen-activated protein kinase 1 (Homo sapiens, UniProt P28482). Description: Inhibition of ERK2 in human A375 cells harboring B-RAF V600E mutant assessed as decrease in phospho-ERK2 level after 2 hrs by Cellomics ArrayScanTM VTI imaging analysis. It counts as cell-based, A-375.
The species named for series [4] is Homo sapiens. Description: Selectivity for ERK (unknown origin) over MEK1 (unknown origin) at 1 uM. An outline of the steps:
(§1)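 Panel of 125 kinases screened with compound at 1 µM; kinases inhibited above 75% were recorded.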

Series [5] is described as follows: Clearance in mouse hepatocytes measured per 10^6 cells. It counts as ADME, cell-based, Hepatocyte. To be noted: read-out: CLH.
Series [6] is filed under the species Homo sapiens. Description: Selectivity for ERK (unknown origin) over C-RAF (unknown origin) at 1 uM. An outline of the steps: as §1
The species entered for series [7] is Homo sapiens. Put plainly: Selectivity for ERK (unknown origin) over AUR-B (unknown origin) at 1 uM. An outline of the steps: as §1
The species entered for series [8] is Homo sapiens. Put plainly: Selectivity for ERK (unknown origin) over SRC (unknown origin) at 1 uM. An outline of the steps:
as §1

The species entered for series [9] is Homo sapiens. Put plainly: Selectivity for ERK (unknown origin) over AUR-C (unknown origin) at 1 uM. In outline: as §1
For series [10], the target named is T1, Mitogen-activated protein kinase 1. Description: Inhibition of MEK U911-activated ERK2 (unknown origin) using Erktide as substrate preincubated with enzyme for 20 mins prior to substrate addition by RapidFire Mass Spectrometry in presence of ATP at Km concentration.
Another series deals with A-375. Description: Antiproliferative activity against human A375 cells harboring B-RAF V600E mutant after 72 hrs by Cellomics ArrayScanTM VTI imaging analysis. It counts as functional, cell-based. Particulars: A-375, 72 h.
The species entered for series [11] is Homo sapiens. Description: Selectivity for ERK (unknown origin) over CDK7 (unknown origin) at 1 uM. An outline of the steps: as §1
A further series has as its system Hepatocyte. Description: Intrinsic clearance in rat hepatocytes. It counts as ADME, cell-based.
Series [12] addresses T2, Mitogen-activated protein kinase; ERK1/ERK2 (Homo sapiens, UniProt P27361+P28482). Description: Inhibition of ERK1/2 in human A375 cells harboring B-RAF V600E mutant assessed as decrease in phospho-RSK level after 2 hrs by Cellomics ArrayScanTM VTI imaging analysis. Type of series: cell-based. Particulars: a-375.
The nature of series [13]: Solubility of the compound in aqueous phosphate buffer at 25 degC at pH 7.4 after 24 hrs. Type of series: physicochemical.
In series [14] the target is Dual specificity mitogen-activated protein kinase kinase 1 (Homo sapiens, UniProt Q02750). Put plainly: Inhibition of MEK1 (unknown origin) autophosphorylation incubated with enzyme for 20 mins prior to ATP addition by ADP Glo kinase assay in presence of ATP at Km concentration. (In general: ADP-Glo turns the ADP formed in a reaction into a luminescent signal.)
The nature of series [15]: AUC (0 to t) in mouse at 100 mg/kg, po. Type of series: ADME, organism-based. Particulars: in vivo.
Series [16] deals with T1, Mitogen-activated protein kinase 1. Description: Inhibition of MEK U911-activated ERK2 (unknown origin) using Erktide as substrate preincubated with enzyme for 20 mins prior to substrate addition by RapidFire Mass Spectrometry in presence of ATP at higher concentration.
A short description of series [17]: GSH reactivity assessed as half life.
The target in series [18] is T1, Mitogen-activated protein kinase 1. Put plainly: Covalent binding to ERK2 (unknown origin) after 2 hrs by mass spectrometry. An outline of the steps:
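ERK2 protein incubated with compound at 3-fold molar excess over protein, room temperature, 2 hours; sample diluted 10-fold and loaded immediately for intact-mass MS.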

Series [19] is described as follows: Stability in pH 7.4 buffer assessed as drug hydrolysis. It counts as physicochemical. In outline: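 Compound held in pH 7.4 buffer alone at 37 °C, monitored over 11 hrs for hydrolysis.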
Series [20] in a line: Stability to hydrolysis in pH 7.4 buffer measured over 11 hrs at 37 degC.
Series [21] addresses T2, Mitogen-activated protein kinase; ERK1/ERK2. Particulars: Calu-6, 500 nM.
Series [22] deals with Mitogen-activated protein kinase 3 (Mus musculus) (UniProt Q63844). Put plainly: Binding affinity to ERK1 in mouse fibroblasts assessed as half-life.
Series [23] deals with Mitogen-activated protein kinase 1 (Mus musculus) (UniProt P63085).
Mitogen-activated protein kinase 1 (Mus musculus), sequence (P63085 whole entry): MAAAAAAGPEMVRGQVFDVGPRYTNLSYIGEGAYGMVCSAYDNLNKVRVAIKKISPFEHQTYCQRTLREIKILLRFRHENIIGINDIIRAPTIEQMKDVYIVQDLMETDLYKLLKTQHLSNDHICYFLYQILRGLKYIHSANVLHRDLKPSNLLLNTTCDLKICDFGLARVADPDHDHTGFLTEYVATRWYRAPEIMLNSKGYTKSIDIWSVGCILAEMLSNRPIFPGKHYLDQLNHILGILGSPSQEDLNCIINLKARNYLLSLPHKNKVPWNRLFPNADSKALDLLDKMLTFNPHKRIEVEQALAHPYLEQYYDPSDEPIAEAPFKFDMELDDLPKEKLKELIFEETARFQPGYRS

Dual specificity mitogen-activated protein kinase kinase 1, sequence (Q02750 whole entry): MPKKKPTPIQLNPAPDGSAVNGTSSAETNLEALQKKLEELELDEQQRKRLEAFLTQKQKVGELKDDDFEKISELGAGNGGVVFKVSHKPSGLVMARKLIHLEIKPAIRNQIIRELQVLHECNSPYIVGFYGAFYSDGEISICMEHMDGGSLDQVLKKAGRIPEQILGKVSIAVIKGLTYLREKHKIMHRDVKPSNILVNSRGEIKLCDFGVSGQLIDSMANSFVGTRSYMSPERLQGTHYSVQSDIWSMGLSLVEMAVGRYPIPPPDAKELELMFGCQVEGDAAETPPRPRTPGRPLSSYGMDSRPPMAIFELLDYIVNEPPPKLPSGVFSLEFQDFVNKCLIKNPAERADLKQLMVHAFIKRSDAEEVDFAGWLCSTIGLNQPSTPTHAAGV
Mitogen-activated protein kinase 3 (Mus musculus), sequence (Q63844 whole entry): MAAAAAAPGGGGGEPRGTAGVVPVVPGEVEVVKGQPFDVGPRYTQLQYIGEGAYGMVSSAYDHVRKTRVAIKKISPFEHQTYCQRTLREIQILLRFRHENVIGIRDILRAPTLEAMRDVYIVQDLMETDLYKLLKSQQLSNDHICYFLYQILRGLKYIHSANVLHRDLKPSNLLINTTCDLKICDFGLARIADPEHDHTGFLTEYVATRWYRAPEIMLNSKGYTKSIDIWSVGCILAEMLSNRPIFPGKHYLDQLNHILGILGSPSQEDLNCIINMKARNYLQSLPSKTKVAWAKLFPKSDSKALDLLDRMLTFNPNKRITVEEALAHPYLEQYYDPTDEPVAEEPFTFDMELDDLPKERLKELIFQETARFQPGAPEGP

What is called logD is the decadic logarithm of the distribution of all forms, ionised or not, between an organic phase and buffer at a given pH. Higher therefore signals a more lipophilic compound. As a reminder, the IC50 is the concentration that gives 50% inhibition. Usually solubility stands for the concentration that dissolves in the medium under given conditions. Low readings indicate a poorly soluble substance, high ones a readily soluble substance. As a reminder, the AUC(0-t) is exposure summed from dosing to a finite time, without extrapolation to infinity. In [1], `C=CC(=O)Nc1ccccc1Nc1nc(NC2CCOCC2)ncc1C(F)(F)F` had a logD of 2.9. The microsomal CLint in series [2] is 38 µL/min/mg. Besides, the IC50 was 22 nM in series [3]; 6.9 nM in series [10]; 53 nM in the series on A-375; 65 nM in series [12]; above 10000 nM in [14]; 8.5 nM in [16]. The Selectivity ratio in the series filed under Homo sapiens [4], in the series filed under Homo sapiens [6], in the series listed under Homo sapiens [7], in the series listed under Homo sapiens [8], in the series listed under Homo sapiens [9] and in the series listed under Homo sapiens [11] was 6 each time. In addition, the hepatocyte CLint in [5] is 143 µL/min/1e6 cells. Further, in the series with Hepatocyte, the CLH was 270 µL/min/mg. Further, in [13], the solubility at 24 h was found to be 59 µM (≈ 24 µg/mL). In series [15], this compound had an AUC(0-t) of 21 µM·h.
Compound `C=CS(=O)(=O)N1CCc2cnc(NC3CCOCC3)nc2C1` yielded a logD in series [1] of 1. Besides, the 50% inhibitory concentration (IC50) is 240 nM in series [3]; 370 nM in series [10]; 1100 nM in [12]; above 10000 nM in [14]; 220 nM in [16]. Besides, the T1/2 in [17] turned out to be 0.257 h. The Selectivity ratio in the series filed under Homo sapiens [4] and in the series filed under Homo sapiens [6] was 2 in each case. The outcome in [18] was Active. Besides, the Stability entry in series [19] and in series [20] was “Stable” each time. Moreover, in series [13], the concentration in solution (solubility at 24 h) was 760 µM (≈ 247 µg/mL).
On to `C=CC(=O)Nc1cnccc1Nc1nc(NC2CCOCC2)ncc1Cl`, for which, in series [1], the logD came out at 2.3. For the same compound, the microsomal CLint in [2] worked out at 13 µL/min/mg. The IC50 was 6.7 nM in series [3]; 3.1 nM in [10]; 41 nM with A-375; 28 nM in series [12]; above 10000 nM in series [14]; 3 nM in series [16]. The T1/2 in series [17] came out at 0.7 h; in [22] it was 120 h; in series [23], 54 h. The Selectivity ratio in the series filed under Homo sapiens [4] and in the series filed under Homo sapiens [6] was 2 throughout. Moreover, the Stability entry in series [19] is recorded as “Stable”. For the same compound, the inhibition result in series [21] is “Active”. The compound further displayed a CLH in the series on Hepatocyte above 250 µL/min/mg. The solubility at 24 h in [13] amounted to 150 µM (≈ 56.2 µg/mL).
